A word on the IC50: it is the concentration that gives 50% inhibition. The Cmax is the maximum level reached in the sampled fluid or tissue.

Series [1] addresses T1, Receptor-type tyrosine-protein kinase FLT3 (Homo sapiens, UniProt P36888).
T1 sequence (P36888 whole entry): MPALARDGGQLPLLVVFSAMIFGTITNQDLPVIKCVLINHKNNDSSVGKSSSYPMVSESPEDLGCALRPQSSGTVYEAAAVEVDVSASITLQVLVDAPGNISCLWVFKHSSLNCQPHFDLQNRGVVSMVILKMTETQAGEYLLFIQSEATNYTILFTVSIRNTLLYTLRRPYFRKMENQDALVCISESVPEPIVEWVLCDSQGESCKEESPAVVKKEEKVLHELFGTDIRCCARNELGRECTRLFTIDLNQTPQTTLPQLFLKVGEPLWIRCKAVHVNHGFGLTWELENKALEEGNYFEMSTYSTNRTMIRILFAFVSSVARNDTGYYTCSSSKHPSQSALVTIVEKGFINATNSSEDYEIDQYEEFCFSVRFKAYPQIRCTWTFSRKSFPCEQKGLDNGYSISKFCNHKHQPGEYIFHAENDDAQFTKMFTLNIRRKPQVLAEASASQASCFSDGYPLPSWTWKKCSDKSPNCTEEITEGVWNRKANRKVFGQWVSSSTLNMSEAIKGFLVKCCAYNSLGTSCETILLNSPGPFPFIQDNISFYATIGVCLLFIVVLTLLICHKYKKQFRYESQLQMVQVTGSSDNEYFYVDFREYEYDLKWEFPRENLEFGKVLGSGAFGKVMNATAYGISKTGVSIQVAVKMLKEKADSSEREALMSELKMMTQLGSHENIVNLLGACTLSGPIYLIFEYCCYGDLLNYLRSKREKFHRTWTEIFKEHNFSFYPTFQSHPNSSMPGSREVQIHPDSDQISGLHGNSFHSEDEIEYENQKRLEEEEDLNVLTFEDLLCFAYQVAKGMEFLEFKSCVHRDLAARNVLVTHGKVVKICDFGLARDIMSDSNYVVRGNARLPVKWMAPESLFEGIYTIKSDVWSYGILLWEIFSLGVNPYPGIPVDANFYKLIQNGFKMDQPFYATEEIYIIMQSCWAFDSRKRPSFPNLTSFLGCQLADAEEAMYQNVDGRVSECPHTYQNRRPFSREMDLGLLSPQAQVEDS
Nature of the series: Inhibition of human FLT3. The essentials:
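Human FLT3 kinase assayed across a dose−response series at 200 μM ATP.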

Series [2] concerns the target Vascular endothelial growth factor receptor 1 (Homo sapiens, UniProt P17948). Nature of the series: Inhibition of human FLT1.
The test system of series [3] is MV4-11. Nature of the series: Antitumor activity against human MV4-11 cells xenografted in NOD-SCID mouse assessed as tumor growth inhibition at 100 mg/kg, ip once daily for 21 days measured every 3 days relative to control. Particulars: MV4-11, ip, route intraperitoneal, read-out: GI. The format is functional. The essentials:
(§1)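 Female NOD-SCID mice, 6−7 weeks old, received 100 μL of MV4-11 cells (1 × 10⁸/mL in serum-free medium) s.c. in the hind flank. At 300−500 mm³ tumours, mice were randomized (6 per group). Drug was dissolved in 25% (v/v) PEG400 plus 5% DMSO and given ip once daily at 5 mL/kg. Calipers every 3 days; volume = a × b²/2.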

Series [4] has as its system MV4-11. Nature of the series: Cytotoxicity against FLT3-dependent human MV4-11 cells after 72 hrs by MTT assay. The class given is functional, cell-based. Particulars: MV4-11, 72 h. The essentials:
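Leukemia cells at 1−4 × 10⁴ per well were exposed to increasing inhibitor concentrations for 72 h at 37 °C. MTT was then added for 2−4 h, and cells were lysed with 20% acidified SDS. OD read at 570 nm. Viability relative to 0.1% DMSO controls; triplicate. MV4-11 grown in IMDM, others in RPMI 1640 or DMEM with 10% FBS.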

In the next series the test system is MDA-MB-231. Nature of the series: Cytotoxicity against human MDA-MB-231 cells after 72 hrs by MTT assay. The following applies: MDA-MB-231, 72 h. (In general: Formazan colour is commonly taken as a measure of viable cells.)
The subject of the next series is A-431. Nature of the series: Cytotoxicity against human A431 cells after 72 hrs by MTT assay. The following applies: A-431, 72 h.
The test system of the next series is NCI-H2228. Nature of the series: Cytotoxicity against human NCI-H2228 cells after 72 hrs by MTT assay. The following applies: NCI-H2228, 72 h.
The test system of series [5] is MV4-11. Nature of the series: Antitumor activity against human MV4-11 cells xenografted in NOD-SCID mouse assessed as tumor growth inhibition at 40 mg/kg, ip once daily for 21 days measured every 3 days. The class given is functional. The following applies: MV4-11, ip, route intraperitoneal, read-out: GI. Put shortly: as §1
(In general: Xenograft models place foreign cells or tissue in a host animal.)

Series [6] addresses Serine/threonine-protein kinase pim-1 (Homo sapiens, UniProt P11309). Nature of the series: Inhibition of human Pim1.
Series [7] can be described thus: Cmax in Sprague-Dawley rat at 40 mg/kg, ip. Also on record: dose 40 mg/kg, route intraperitoneal. Particulars: in vivo. The format is ADME, organism-based. The essentials: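 Male Sprague−Dawley rats (200−250 g), n = 3, fasted overnight, with a femoral-vein catheter for blood sampling. Single 40 mg/kg ip dose; plasma drug levels measured by LC-MS/MS.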
The subject of series [8] is MV4-11. Nature of the series: Antitumor activity against human MV4-11 cells xenografted in NOD-SCID mouse assessed as increase in apoptotic cells at 20 mg/kg, ip administered qd for 21 days measured after 2 to 3 days of last dose by TUNEL analysis. The format is functional, organism-based. The arrangement: dose 20 mg/kg. The following applies: TDE = time-dependent effect. Put shortly: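 NOD-SCID mice bearing MV4-11 tumours received 20 mg/kg/d ip and were sacrificed at set times after dosing. Tumours were formalin-fixed and paraffin-embedded, and 4−8 μm sections were cut. Proliferation by Ki67 immunostaining, apoptosis by TUNEL staining, tissue by hematoxylin staining; light-microscope imaging.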

Series [9] addresses Insulin-like growth factor 1 receptor (Homo sapiens, UniProt P08069). Nature of the series: Inhibition of human IGF-1R.
The next series concerns MCF7. Nature of the series: Cytotoxicity against human MCF7 cells after 72 hrs by MTT assay. The following applies: MCF7, 72 h.
Another series has as its system Jurkat. Nature of the series: Cytotoxicity against human Jurkat cells after 72 hrs by MTT assay.
Series [10] addresses Tyrosine-protein kinase JAK3 (Homo sapiens, UniProt P52333). Nature of the series: Inhibition of human JAK3.
Series [11] deals with Tyrosine-protein kinase SYK (Homo sapiens, UniProt P43405). Nature of the series: Inhibition of human Syk.
The test system of another series is Mus musculus. Nature of the series: Toxicity in NOD-SCID mouse bearing human MV4-11 cells assessed as change in body weight at 20 to 100 mg/kg, ip administered qd for 21 days. The format is organism-based. Particulars: in vivo, 504 h. The arrangement: dose 20-100 mg/kg, route intraperitoneal. The essentials: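 Female NOD-SCID mice (6−7 weeks old) received s.c. hind-flank injections of MV4-11 cells (100 μL of a 1 × 10⁸/mL suspension in serum-free medium). At 300−500 mm³, the mice were randomized into 4 groups of 6. They were dosed ip once daily for 21 days with 20, 40 or 100 mg/kg/d or vehicle (25% PEG400 plus 5% DMSO, 5 mL/kg). Body weight and signs of toxicity were followed throughout.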

The subject of the next series is U-937. Nature of the series: Cytotoxicity against human U937 cells after 72 hrs by MTT assay. Particulars: U-937, 72 h.
Another series concerns NCI-H292. Nature of the series: Cytotoxicity against human NCI-H292 cells after 72 hrs by MTT assay. Particulars: NCI-H292, 72 h.
Series [12] deals with Serine/threonine-protein kinase PLK1 (Homo sapiens, UniProt P53350). Nature of the series: Inhibition of human PLK1.
Sequence of Serine/threonine-protein kinase PLK1 (P53350 whole entry): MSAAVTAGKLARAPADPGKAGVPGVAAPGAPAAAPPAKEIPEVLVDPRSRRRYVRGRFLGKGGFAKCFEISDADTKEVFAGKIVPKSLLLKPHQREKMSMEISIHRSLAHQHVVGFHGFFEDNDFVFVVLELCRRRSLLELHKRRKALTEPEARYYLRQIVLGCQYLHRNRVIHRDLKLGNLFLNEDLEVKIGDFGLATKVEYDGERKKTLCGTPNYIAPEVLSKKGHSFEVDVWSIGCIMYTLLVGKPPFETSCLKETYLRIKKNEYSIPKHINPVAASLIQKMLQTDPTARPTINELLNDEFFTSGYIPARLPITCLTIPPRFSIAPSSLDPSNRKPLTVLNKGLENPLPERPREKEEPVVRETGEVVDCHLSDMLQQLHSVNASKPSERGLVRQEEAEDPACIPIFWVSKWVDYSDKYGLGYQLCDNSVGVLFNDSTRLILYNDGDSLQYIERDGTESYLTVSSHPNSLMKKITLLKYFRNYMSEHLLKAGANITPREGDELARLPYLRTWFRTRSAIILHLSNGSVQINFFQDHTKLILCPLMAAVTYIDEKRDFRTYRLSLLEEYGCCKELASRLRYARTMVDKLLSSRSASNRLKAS

Sequence of Vascular endothelial growth factor receptor 1 (P17948 whole entry): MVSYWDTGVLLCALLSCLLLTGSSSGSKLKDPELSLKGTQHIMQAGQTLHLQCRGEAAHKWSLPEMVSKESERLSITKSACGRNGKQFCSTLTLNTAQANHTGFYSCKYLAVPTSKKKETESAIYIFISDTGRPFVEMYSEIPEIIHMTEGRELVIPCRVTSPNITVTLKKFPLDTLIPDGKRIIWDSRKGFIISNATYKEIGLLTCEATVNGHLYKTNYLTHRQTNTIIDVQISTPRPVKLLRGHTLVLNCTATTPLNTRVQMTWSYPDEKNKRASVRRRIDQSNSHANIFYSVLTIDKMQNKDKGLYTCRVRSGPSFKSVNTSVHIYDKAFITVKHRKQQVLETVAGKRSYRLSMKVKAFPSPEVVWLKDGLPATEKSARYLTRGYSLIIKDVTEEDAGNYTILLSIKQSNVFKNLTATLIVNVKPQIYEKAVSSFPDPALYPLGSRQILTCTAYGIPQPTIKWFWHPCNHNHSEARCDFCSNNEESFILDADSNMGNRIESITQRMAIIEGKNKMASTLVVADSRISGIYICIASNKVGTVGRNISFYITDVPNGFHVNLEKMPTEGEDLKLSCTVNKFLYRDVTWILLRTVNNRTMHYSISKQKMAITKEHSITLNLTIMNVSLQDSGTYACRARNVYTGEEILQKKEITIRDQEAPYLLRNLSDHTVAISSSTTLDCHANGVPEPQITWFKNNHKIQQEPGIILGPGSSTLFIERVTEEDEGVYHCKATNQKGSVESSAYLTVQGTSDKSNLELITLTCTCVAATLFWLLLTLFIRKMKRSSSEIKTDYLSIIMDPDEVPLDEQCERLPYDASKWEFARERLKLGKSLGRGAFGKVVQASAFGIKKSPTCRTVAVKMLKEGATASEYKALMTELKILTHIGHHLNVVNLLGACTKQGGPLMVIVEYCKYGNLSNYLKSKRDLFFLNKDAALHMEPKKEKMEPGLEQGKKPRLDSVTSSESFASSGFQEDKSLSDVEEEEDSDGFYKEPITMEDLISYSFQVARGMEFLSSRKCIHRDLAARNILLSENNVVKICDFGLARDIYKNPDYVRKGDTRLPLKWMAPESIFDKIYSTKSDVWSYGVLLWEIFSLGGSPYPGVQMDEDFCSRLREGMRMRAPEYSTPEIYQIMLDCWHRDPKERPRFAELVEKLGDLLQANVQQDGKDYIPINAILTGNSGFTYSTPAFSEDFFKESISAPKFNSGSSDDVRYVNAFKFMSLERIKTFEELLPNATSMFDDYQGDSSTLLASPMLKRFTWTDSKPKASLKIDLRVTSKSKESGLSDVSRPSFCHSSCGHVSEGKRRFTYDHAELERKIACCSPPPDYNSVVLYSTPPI
Sequence of Insulin-like growth factor 1 receptor (P08069 31-736 limits assumed): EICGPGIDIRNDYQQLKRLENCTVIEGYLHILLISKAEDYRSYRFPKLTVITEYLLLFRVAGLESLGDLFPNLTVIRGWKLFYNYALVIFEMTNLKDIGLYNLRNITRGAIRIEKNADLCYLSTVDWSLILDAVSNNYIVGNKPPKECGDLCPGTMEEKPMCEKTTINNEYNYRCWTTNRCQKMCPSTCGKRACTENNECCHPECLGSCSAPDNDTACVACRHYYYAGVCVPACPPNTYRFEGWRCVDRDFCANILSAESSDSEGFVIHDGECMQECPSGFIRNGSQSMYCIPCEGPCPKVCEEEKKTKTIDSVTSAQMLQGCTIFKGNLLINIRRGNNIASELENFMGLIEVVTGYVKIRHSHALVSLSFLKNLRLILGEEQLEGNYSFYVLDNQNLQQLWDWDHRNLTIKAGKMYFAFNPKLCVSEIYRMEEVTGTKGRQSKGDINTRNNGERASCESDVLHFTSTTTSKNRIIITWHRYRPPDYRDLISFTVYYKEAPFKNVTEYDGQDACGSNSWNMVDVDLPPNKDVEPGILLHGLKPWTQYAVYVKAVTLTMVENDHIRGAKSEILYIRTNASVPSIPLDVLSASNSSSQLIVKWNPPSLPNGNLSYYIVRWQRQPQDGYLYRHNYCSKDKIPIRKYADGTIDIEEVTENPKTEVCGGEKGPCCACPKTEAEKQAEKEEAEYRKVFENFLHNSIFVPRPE
Sequence of Insulin-like growth factor 1 receptor (P08069 741-1367 limits assumed): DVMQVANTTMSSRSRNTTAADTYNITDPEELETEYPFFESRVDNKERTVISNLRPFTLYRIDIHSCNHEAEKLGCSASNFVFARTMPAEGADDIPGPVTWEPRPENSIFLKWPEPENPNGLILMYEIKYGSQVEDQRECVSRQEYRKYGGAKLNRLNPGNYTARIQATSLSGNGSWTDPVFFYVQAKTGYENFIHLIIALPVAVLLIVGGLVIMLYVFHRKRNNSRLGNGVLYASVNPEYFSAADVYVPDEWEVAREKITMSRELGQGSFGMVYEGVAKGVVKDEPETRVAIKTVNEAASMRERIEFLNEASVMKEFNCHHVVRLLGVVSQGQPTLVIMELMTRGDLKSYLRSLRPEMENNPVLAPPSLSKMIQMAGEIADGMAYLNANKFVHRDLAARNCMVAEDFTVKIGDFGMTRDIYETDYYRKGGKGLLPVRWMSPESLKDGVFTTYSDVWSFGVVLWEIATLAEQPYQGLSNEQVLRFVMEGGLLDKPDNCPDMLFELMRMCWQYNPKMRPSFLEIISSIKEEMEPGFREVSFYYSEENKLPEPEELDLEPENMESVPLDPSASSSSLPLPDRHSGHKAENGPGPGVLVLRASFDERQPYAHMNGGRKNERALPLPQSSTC
Sequence of Tyrosine-protein kinase JAK3 (P52333 whole entry): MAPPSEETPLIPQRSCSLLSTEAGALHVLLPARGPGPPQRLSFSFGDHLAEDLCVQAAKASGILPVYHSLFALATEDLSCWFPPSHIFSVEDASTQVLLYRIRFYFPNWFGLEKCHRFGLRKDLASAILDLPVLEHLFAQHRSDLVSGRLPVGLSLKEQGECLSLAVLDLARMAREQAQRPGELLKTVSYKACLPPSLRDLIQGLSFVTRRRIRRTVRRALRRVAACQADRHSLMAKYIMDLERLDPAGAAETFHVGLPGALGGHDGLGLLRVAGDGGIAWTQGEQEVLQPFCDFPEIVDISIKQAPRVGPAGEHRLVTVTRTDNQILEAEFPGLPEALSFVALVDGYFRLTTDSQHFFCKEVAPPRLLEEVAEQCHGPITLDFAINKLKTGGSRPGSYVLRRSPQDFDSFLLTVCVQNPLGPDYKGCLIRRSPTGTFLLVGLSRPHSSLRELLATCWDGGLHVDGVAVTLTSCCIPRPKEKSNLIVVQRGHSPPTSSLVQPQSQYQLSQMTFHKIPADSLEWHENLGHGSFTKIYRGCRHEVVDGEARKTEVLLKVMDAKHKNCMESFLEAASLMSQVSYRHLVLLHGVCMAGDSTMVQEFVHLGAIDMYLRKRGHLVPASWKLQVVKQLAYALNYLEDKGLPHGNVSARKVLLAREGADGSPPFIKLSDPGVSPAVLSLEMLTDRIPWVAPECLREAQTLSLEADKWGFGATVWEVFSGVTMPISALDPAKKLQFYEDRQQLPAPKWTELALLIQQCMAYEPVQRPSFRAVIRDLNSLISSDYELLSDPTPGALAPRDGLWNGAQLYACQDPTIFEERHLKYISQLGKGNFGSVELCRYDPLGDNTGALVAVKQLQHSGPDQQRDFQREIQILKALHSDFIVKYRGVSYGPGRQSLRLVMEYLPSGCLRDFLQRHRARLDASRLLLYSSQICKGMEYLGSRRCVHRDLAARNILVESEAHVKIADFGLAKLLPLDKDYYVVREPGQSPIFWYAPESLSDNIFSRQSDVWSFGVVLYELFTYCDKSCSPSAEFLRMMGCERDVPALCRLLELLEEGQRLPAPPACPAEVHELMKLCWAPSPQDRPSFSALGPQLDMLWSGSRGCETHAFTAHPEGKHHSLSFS
Sequence of Serine/threonine-protein kinase pim-1 (P11309 whole entry): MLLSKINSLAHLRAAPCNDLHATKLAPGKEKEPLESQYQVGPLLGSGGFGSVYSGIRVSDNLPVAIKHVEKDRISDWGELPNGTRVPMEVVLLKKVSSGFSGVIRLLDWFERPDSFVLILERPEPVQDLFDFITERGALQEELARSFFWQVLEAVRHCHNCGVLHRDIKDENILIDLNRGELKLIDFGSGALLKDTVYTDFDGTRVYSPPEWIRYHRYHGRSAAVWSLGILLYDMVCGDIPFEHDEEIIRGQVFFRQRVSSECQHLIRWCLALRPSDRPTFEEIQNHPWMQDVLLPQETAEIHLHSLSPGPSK

As to `Cc1ccc(NC(=O)Nc2nnc(Sc3ncnc4cc(OCCCN5CCOCC5)ccc34)s2)cc1`, the IC50 in [1] was 10 nM; in [2] it was more than 1000 nM; in the series on MV4-11 [4], 6 nM; in the series on MDA-MB-231 it was more than 20 µM; with A-431 it was 8.91 µM; in the series on NCI-H2228 it was more than 20 µM. Further, the IC50 in series [6] is more than 10 µM; in series [9] it was more than 10 µM; in the series on MCF7 it was more than 20 µM; in the series with Jurkat, 3.05 µM; in [10], more than 10 µM; in series [11], more than 10 µM. Besides, the IC50 with U-937 is more than 10 µM; with NCI-H292, 6.94 µM; in series [12], more than 10 µM. Also, in the series on MV4-11 [3], the inhibition in vivo at 100 mg/kg was 115%. In addition, the inhibition in vivo at 40 mg/kg in the series on MV4-11 [5] came out at 84%. Moreover, the Cmax in [7] worked out at 5310 ng/mL. Besides, the figures for the Activity entry in the series on MV4-11 [8] and in the series with Mus musculus were “tde” and “Non-toxic”, respectively.
